From ChEMBL document CHEMBL4480457, “Dihydrophenanthrenes from Juncus effusus as Inhibitors of OAT1 and OAT3” (J Nat Prod, 2019)

Columns and labels:
[1] = target: T1, OAT1 (SLC22A6) (Homo sapiens, UniProt Q4U2R8); experiment: Inhibition of OAT1 (unknown origin) expressed in HEK293 cells assessed as reduction in 6-CF uptake at 50 uM measured after 5 mins by fluorescence assay relative to control; type: cell-based; settings: HEK293 cells expressing OAT1, probe 6-CF
T1 sequence (Q4U2R8 whole entry): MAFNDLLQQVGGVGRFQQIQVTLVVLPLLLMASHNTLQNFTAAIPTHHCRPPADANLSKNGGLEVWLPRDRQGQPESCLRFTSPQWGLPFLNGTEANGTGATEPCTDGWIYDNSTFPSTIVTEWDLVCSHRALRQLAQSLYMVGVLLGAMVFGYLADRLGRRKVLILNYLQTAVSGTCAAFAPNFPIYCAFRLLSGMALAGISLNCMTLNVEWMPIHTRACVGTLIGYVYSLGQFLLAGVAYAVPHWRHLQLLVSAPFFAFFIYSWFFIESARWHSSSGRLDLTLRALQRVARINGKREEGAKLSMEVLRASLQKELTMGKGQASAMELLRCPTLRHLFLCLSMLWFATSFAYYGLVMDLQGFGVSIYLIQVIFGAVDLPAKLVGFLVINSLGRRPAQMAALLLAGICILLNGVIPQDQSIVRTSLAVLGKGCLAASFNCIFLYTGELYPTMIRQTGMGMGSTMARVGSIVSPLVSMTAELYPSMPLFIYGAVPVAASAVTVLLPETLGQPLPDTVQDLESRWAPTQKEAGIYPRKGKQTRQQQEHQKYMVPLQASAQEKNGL
Summary of the method: (§1)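 Transfected HEK293 cells stably expressing OAT1 or OAT3, maintained under hygromycin B selection, were seeded on poly-D-lysine plates and grown 24 h. Cells preincubated 5 min at 37 °C in Hepes uptake buffer (pH 7.2), then exposed 5 min to 4 μM 6-CF with compound at 50 μM. Ice-cold stop, PBS wash, Triton lysis. Fluorescence read at 485/528 nm, normalized to BCA protein, in triplicate.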

[2] = target: T2, OAT3 (Homo sapiens, UniProt Q8TCC7); experiment: Inhibition of OAT3 (unknown origin) expressed in HEK293 cells assessed as reduction in 6-CF uptake at 50 uM measured after 5 mins by fluorescence assay relative to control; type: cell-based; settings: HEK293 cells expressing OAT3, probe 6-CF; summary of the method: as §1
T2 sequence (Q8TCC7 whole entry): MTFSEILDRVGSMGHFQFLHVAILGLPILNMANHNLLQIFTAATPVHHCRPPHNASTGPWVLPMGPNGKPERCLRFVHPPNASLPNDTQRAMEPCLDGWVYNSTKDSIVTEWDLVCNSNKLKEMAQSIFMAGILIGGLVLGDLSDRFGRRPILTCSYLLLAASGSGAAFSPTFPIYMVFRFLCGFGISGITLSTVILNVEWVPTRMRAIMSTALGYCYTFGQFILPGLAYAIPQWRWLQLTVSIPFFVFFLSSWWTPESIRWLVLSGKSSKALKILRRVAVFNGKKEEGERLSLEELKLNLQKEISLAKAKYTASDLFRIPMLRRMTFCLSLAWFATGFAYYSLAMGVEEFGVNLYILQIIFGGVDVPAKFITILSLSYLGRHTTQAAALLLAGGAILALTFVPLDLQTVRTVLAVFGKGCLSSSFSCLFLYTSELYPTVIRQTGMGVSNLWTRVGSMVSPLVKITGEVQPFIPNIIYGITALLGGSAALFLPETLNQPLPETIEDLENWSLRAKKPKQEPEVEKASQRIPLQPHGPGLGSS

[3] = target: T3, Organic anion transporter 3 (Homo sapiens, UniProt Q8TCC7); experiment: Inhibition of OAT3 (unknown origin) expressed in HEK293 cells assessed as reduction in 6-CF uptake measured after 5 mins by fluorescence assay; type: cell-based; settings: for inhibition (INH): human, hek293, 5 min
T3 sequence (Q8TCC7 whole entry): T2 sequence (Q8TCC7 whole entry)
Summary of the method: (§2)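 Uptake of 4 μM 6-CF measured over 5 min in stable OAT1- or OAT3-HEK293 cells, in pH 7.2 Hepes buffer at 37 °C with serial dilutions of compound. Lysate fluorescence (485/528 nm) normalized to protein, triplicate. IC50 obtained by nonlinear regression, reported as mean ± SEM.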

[4] = target: T4, Solute carrier family 22 member 6 (Homo sapiens, UniProt Q4U2R8); experiment: Inhibition of OAT1 (unknown origin) expressed in HEK293 cells assessed as reduction in 6-CF uptake measured after 5 mins by fluorescence assay; type: cell-based; settings: for inhibition (INH): human, hek293, 5 min; summary of the method: as §2
T4 sequence (Q4U2R8 whole entry): T1 sequence (Q4U2R8 whole entry)

[5] = Toxicity in Wistar rat at 20 mg/kg, po administered via gavage; type: organism-based; settings: in vivo
Summary of the method: (§3)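 Preliminary test in fasted rats: single oral gavage dose in 40% PEG-400, observed for toxic response.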

[6] = system: Rattus norvegicus; experiment: In vivo inhibition of OAT1 and OAT3 in Wistar rat assesed as increase in furosemide AUC (0 to t) at 20 mg/kg, po administered via gavage pretreated for 5 mins followed by furosemide addition and measured within 10 mins by HPLC analysis; type: functional; design: scale not given: the % may be the effect or the level left
Summary of the method: (§4)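 Rats (5 per group) fasted 12 h, then pretreated by oral gavage with test agent in 40% PEG-400 or vehicle. After 5 min, furosemide 10 mg/kg in saline given by tail vein injection. Orbital sinus blood taken at 2–120 min. Plasma extracted with MeCN containing warfarin internal standard. Furosemide quantified by C18 HPLC with UV detection at 280 nm. AUC0−t calculated.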

[7] = system: Rattus norvegicus; experiment: In vivo inhibition of OAT1 and OAT3 in Wistar rat assesed as increase in furosemide AUC (0 to t) at 10 mg/kg, po administered via gavage pretreated for 5 mins followed by furosemide addition and measured within 10 mins by HPLC analysis; type: functional; design: scale not given: the % may be the effect or the level left; settings: in the assay text read “at 20 mg/kg” for “at 10 mg/kg”; summary of the method: as §4
[8] = system: Rattus norvegicus; experiment: In vivo inhibition of OAT1 and OAT3 in Wistar rat assesed as increase in furosemide AUC (0 to t) at 20 mg/kg, po administered via gavage pretreated for 5 mins followed by furosemide addition and measured within 30 mins by HPLC analysis; type: functional; design: scale not given: the % may be the effect or the level left; summary of the method: as §4
[9] = system: Rattus norvegicus; experiment: In vivo inhibition of OAT1 and OAT3 in Wistar rat assesed as increase in furosemide AUC (0 to t) at 10 mg/kg, po administered via gavage pretreated for 5 mins followed by furosemide addition and measured within 30 mins by HPLC analysis; type: functional; design: scale not given: the % may be the effect or the level left; settings: in the assay text read “at 20 mg/kg” for “at 10 mg/kg”; summary of the method: as §4
[10] = system: Rattus norvegicus; experiment: In vivo inhibition of OAT1 and OAT3 in Wistar rat assesed as increase in furosemide AUC (0 to t) at 20 mg/kg, po administered via gavage pretreated for 5 mins followed by furosemide addition and measured within 90 mins by HPLC analysis; type: functional; design: scale not given: the % may be the effect or the level left; summary of the method: as §4
[11] = system: Rattus norvegicus; experiment: In vivo inhibition of OAT1 and OAT3 in Wistar rat assesed as increase in furosemide AUC (0 to t) at 10 mg/kg, po administered via gavage pretreated for 5 mins followed by furosemide addition and measured within 90 mins by HPLC analysis; type: functional; design: scale not given: the % may be the effect or the level left; summary of the method: as §4
[12] = Toxicity in Wistar rat at 10 mg/kg, po administered via gavage; type: organism-based; settings: in vivo; summary of the method: as §3

| Structure (SMILES) | inhibition at 5 min, 50 µM [1] | inhibition at 5 min, 50 µM [2] | IC50 [3] | inhibition (INH) [3] | IC50 [4] | inhibition (INH) [4] | Activity [5] | Activity [6] | Activity [7] | Activity [8] | Activity [9] | Activity [10] | Activity [11] | Activity [12] |
| --- | --- | --- | --- | --- | --- | --- | --- | --- | --- | --- | --- | --- | --- | --- |
| C=Cc1c(C)c(O)cc2c1-c1ccc(O)c(C)c1CC2 | < 50% | > 50% | 6.5 µM | Dose-dependent effect |  |  |  |  |  |  |  |  |  |  |
| COc1cc(C(=O)c2ccc(O)c(OC)c2)ccc1O | > 50% | > 50% | 2.3 µM | Dose-dependent effect | 3.5 µM | Dose-dependent effect |  |  |  |  |  |  |  |  |
| C=Cc1cc(C(=O)O)cc2c1-c1ccc(O)c(C)c1CC2 | > 50% | > 50% | 1.1 µM | Dose-dependent effect | 4.4 µM | Dose-dependent effect |  |  |  |  |  |  |  |  |
| C=Cc1cc2c(cc1C(=O)O)CCc1c-2ccc(O)c1C | > 50% | > 50% | 1.3 µM | Dose-dependent effect | 8.4 µM | Dose-dependent effect | Non-Toxic | 70% | 70% | 62% | 62% | 66% | 66% |  |
| C=Cc1cc(O)cc2c1-c1ccc(O)c(C)c1CC2 [EFFUSOL] | > 50% | > 50% | 22.7 µM |  | 23.3 µM |  |  |  |  |  |  |  |  |  |
| CCCN(CCC)S(=O)(=O)c1ccc(C(=O)O)cc1 [PROBENECID] |  |  |  |  |  |  |  |  |  |  |  |  |  | Non-Toxic |

Continued by falling IC50 [3], values first:

| inhibition at 5 min, 50 µM [1] | inhibition at 5 min, 50 µM [2] | IC50 [3] | inhibition (INH) [3] | IC50 [4] | inhibition (INH) [4] | Structure (SMILES) | Activity [5] | Activity [6] | Activity [7] | Activity [8] | Activity [9] | Activity [10] | Activity [11] | Activity [12] |
| --- | --- | --- | --- | --- | --- | --- | --- | --- | --- | --- | --- | --- | --- | --- |
| > 50% | > 50% | 8.3 µM | Dose-dependent effect | 43.1 µM |  | COC(C)c1cc(O)cc2c1-c1ccc(O)c(C)c1CC2 (racemic) |  |  |  |  |  |  |  |  |
| < 50% | > 50% | 2.8 µM | Dose-dependent effect |  |  | C=Cc1cc(C(=O)O)cc2c1CCc1c-2ccc(O)c1C |  |  |  |  |  |  |  |  |
| > 50% | > 50% | 1.1 µM | Dose-dependent effect | 18.3 µM |  | C=Cc1c(C(=O)O)ccc2c1CCc1c-2ccc(O)c1C |  |  |  |  |  |  |  |  |
